The text below walks through data of ChEMBL document CHEMBL3108685, “Exploring the chemical space of G-quadruplex binders: discovery of a novel chemotype targeting the human telomeric sequence” (J Med Chem, 2013).

SMILES strings stand for the structures. Calls of active or inactive are those of the source. The calls are words filed in the database; no cut-off is given here.

The species named for series [1] is Homo sapiens. Put plainly: Binding affinity to human c-myc G-quadruplex DNA assessed as change in melting temperature at 10 uM by FRET assay. The procedure, abridged: (§1)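 FRET melting: target oligos labelled 5′-DABCYL / 3′-fluorescein, 0.25 μM, with ligand in 50 mM potassium buffer (10 mM LiOH, 50 mM KCl, pH 7.4). Samples denatured at 95 °C for 5 min, cooled slowly overnight, then ramped to 90 °C and back to 30 °C at 0.2 °C/min. Excitation 488 nm, emission 520 nm. Tm taken from first derivative; at least three repeats, errors ±0.2 °C.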

The species named for series [2] is Homo sapiens. The experiment in a line: Binding affinity to human TBA G-quadruplex DNA assessed as change in melting temperature at 10 uM by FRET assay. An outline of the steps: as §1
Series [3] is filed under the species Homo sapiens. The experiment in a line: Binding affinity to human kit1 G-quadruplex DNA assessed as change in melting temperature at 10 uM by FRET assay. The procedure, abridged:
as §1

Series [4] is filed under the species Homo sapiens. Put plainly: Binding affinity to human kit2 G-quadruplex DNA assessed as change in melting temperature at 10 uM by FRET assay. An outline of the steps: as §1
Series [5] relates to BJ. Put plainly: Induction of DNA damage response in human BJ cells expressing SV40 early region protein HELT assessed as phosphorylation of gamma H2AX at 1 uM after 24 hrs by DAPI staining-based immunofluorescence analysis relative to control. Format: functional. The procedure, abridged:
(§2)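 BJ-HELT and BJ-hTERT fibroblasts grown in D-MEM with 10% FCS and 2 mM glutamine, exposed to 1 μM for 24 h. Cells fixed in 2% formaldehyde, permeabilized with 0.25% Triton X-100, stained with anti-γH2AX plus FITC secondary, and counterstained with DAPI. 200 cells scored on triplicate slides. Mean ± SD of at least three experiments.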

For series [6], the species on record is Homo sapiens. The experiment in a line: Binding affinity to human Tel24 G-quadruplex DNA assessed as change in melting temperature up to 20 uM by FRET assay. An outline of the steps:
as §1

The subject of series [7] is BJ. Put plainly: Induction of DNA damage response in human BJ cells expressing human TERT assessed as phosphorylation of gamma H2AX at 1 uM after 24 hrs by DAPI staining-based immunofluorescence analysis. Format: cell-based. The procedure, abridged: as §2
For series [8], the species on record is Homo sapiens. Put plainly: Displacement of thiazole orange from human Tel24 G-quadruplex DNA up to 28 uM by fluorescent intercalator displacement assay. An outline of the steps: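 Tel24 unlabelled (0.6 μM) preloaded with thiazole orange (1.2 μM) in 10 mM Tris, 50 mM KCl, pH 7.4. Ligand added in increasing amounts and fluorescence emission followed. Displacement % = 100 − (F/F0 × 100), with F0 the signal before ligand, plotted against concentration. At least three repeats, each in triplicate.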

Series [9] has as its system HT-29. Put plainly: Cell cycle arrest in human HT-29 cells assessed as accumulation at subG1 phase at 2 uM by […]propidium iodide staining-based flow cytometric analysis. Format: functional. The note with it: TDE = time-dependent effect. The procedure, abridged: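 HT29 cells cultured with or without 2 μM and sampled on days 4, 5 and 6. Cells fixed in 70% ethanol, stained 30 min at room temperature in the dark with PI (50 μg/mL) plus RNase A, and analysed by flow cytometry (20000 events). Sub-G1 fraction taken as the apoptotic measure.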
A general note: Flow cytometry measures light scatter and fluorescence of single cells or particles in a stream.

Series [10] deals with HT-29. The experiment in a line: Cytotoxicity against human HT-29 cells assessed as inhibition of cell survival after 4 days by clonogenic assay. Format: functional, cell-based. The procedure, abridged:
(§3)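 Cells seeded at 5 × 10^2 per 60 mm dish and treated 24 h later across a dose series for 4 days, then colony formation scored. Surviving fraction = treated/control absolute survival. IC50 from dose–response. Mean ± SD of three independent experiments.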

The subject of a further series is HeLa. The experiment in a line: Cytotoxicity against human HeLa cells assessed as inhibition of cell survival after 4 days by clonogenic assay. Format: functional, cell-based. An outline of the steps: as §3
Series [11] relates to HT-29. The experiment in a line: Induction of apoptosis in human HT-29 cells assessed as late apoptotic cells at 2 uM measured on day 5 by Annexin V/propidium iodide staining-based flow cytometric analysis (reference value: 10%). The format is functional.
Series [12] is filed under the species Homo sapiens. Put plainly: Binding affinity to human Tel24 G-quadruplex DNA at 2:1 ligand/DNA ratio by NMR analysis.
A further series relates to U2OS. The experiment in a line: Cytotoxicity against human U2OS cells assessed as inhibition of cell survival after 4 days by clonogenic assay. Format: functional, cell-based. The procedure, abridged: as §3
Series [13] concerns BJ. The experiment in a line: Cytotoxicity against human BJ cells expressing human TERT assessed as cell viability up to 3 uM after 4 days by MTT assay. The note with it: 96 h. The format is cell-based. An outline of the steps: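 BJ-hTERT cells seeded at 3 × 10^3 per well and treated 24 h later with 0, 1, 2 or 3 μM for 4 days. MTT (5 mg/mL stock in PBS) added, followed by 4 h at 37 °C. Formazan dissolved in isopropanol and OD read at 540 nm. Mean ± SD of three experiments.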
Background: Tetrazolium dyes change colour on reduction, which living cells bring about.

Series [14] relates to BJ. The experiment in a line: Induction of telomere dysfunction induced foci in human BJ cells expressing SV40 early protein HELT assessed as increase in gamma H2AX/TRF1 co-localization at 1 uM by deconvolution microscopy relative to control. Format: functional. The procedure, abridged: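 BJ-HELT fibroblasts given 1 μM, then double immunofluorescence for γH2AX and TRF1 with DAPI, imaged by deconvolution microscopy. In a single plane, 30 γH2AX-positive cells scored; cells with at least four γH2AX/TRF1 colocalizations counted as TIF-positive. Mean TIFs per nucleus also scored. Mean ± SD, three experiments.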

Series [15] relates to HT-29. Put plainly: Induction of apoptosis in human HT-29 cells assessed as early apoptotic cells at 2 uM measured on day 5 by Annexin V/propidium iodide staining-based flow cytometric analysis (reference value: 4%). The format is functional.
The species named for series [16] is Homo sapiens. The experiment in a line: Binding affinity to human Tel24 G-quadruplex DNA assessed as change in melting temperature at 10 uM by FRET assay. An outline of the steps: as §1
For series [17], the species on record is Homo sapiens. Put plainly: Binding affinity to human Tel24 G-quadruplex DNA assessed as change in DNA topology by CD spectroscopic analysis. The procedure, abridged: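 CD spectra recorded at 25 °C, 220–320 nm, on annealed Tel24 (40 μM) with or without an excess of ligand. Buffer 10 mM Tris-HCl, 50 mM KCl, pH 7.4; 1 mm path length. Average of three scans, buffer baseline subtracted. Time constant 4 s, bandwidth 2 nm, scan rate 20 nm min−1.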

Take `Cc1cc(NC(=O)c2cc(-c3ccccc3O)no2)nn1CC(=O)N1CCOCC1`: the result in the series listed under Homo sapiens [1], in the series listed under Homo sapiens [2], in the series listed under Homo sapiens [3] and in the series filed under Homo sapiens [4] was inactive.
For the compound `COc1ccc(NC(=O)c2ccc(CN3CCC(Cc4ccccc4)CC3)cc2)cc1OC`, in the series on BJ [5], the result was Active. Besides, the result in the series filed under Homo sapiens [6], in the series listed under Homo sapiens [1], in the series listed under Homo sapiens [2], in the series listed under Homo sapiens [3], in the series filed under Homo sapiens [4] and in the series filed under Homo sapiens [8] was inactive. Moreover, the Activity entry with BJ [7] is “Non-toxic”.
As for `Clc1ccc2[nH]c(-c3ccc(OCCCN4CCN(c5ccccc5)CC4)cc3)nc2c1`, the outcome in the series on BJ [5] was Active. Further, the result in the series listed under Homo sapiens [6], in the series filed under Homo sapiens [1], in the series listed under Homo sapiens [2], in the series listed under Homo sapiens [3], in the series filed under Homo sapiens [4] and in the series listed under Homo sapiens [8] was inactive. For the same compound, in the series on BJ [7], the Activity entry was “Non-toxic”.
On to `Cn1c(=O)c2cc(C(=O)NCCN3CCC(Cc4ccccc4)CC3)sc2c2ccccc21`, for which the Activity entry in the series with HT-29 [9] was “tde”; in the series on BJ [5] it was 60%; with HT-29 [10] it was “Dose-dependent effect”; in the series on HeLa, “Dose-dependent effect”; with BJ [7], “Non-toxic”; in the series on HT-29 [11] it was 30%. The Activity entry in the series on U2OS was “Dose-dependent effect”; in the series with BJ [13] it was “Non-toxic”; in the series with BJ [14] it was “<=50%”; in the series with HT-29 [15], 37%. The ΔTm in the series filed under Homo sapiens [6] was found to be 11 °C. For the same compound, the IC50 in the series with HT-29 [10] (HT-29, 96 h) worked out at 1000 nM; in the series on HeLa (96 h), 1000 nM; in the series with U2OS (96 h), 1000 nM. Besides, the result in the series listed under Homo sapiens [12], in the series listed under Homo sapiens [8], in the series listed under Homo sapiens [16] and in the series listed under Homo sapiens [17] was Active.

By ΔTm is commonly meant the change in melting temperature against a reference sample. In general, IC50 refers to the point on the concentration scale where inhibition reaches its midpoint.
